# Article PMC3374645 (European Journal of Pharmaceutical Sciences, 2012)
# Like-named read-outs stand apart in the source and are kept apart here.
# Columns and labels:
# [1] = 2008, cited from earlier work
# [2] = comparison value, no reference given; cited from earlier work
# [3] = Saturation solubility, shake-flask in buffers, HPLC; format: physicochemical
# Method in brief: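 Shake-flask method: excess test compound was placed in 1.0 mL citrate, HEPES or phosphate buffer at pH 2.0–8.0 and shaken 24 h at 25.0 ± 0.1 °C, 1500 rpm. Suspensions then stood unshaken overnight before centrifugation. Supernatants were filtered (0.1 µm) and measured by reverse-phase C18 HPLC at 242 nm.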
# [4] = Partition coefficient in octanol:water system; format: physicochemical; conditions: pH 7.0
# Method in brief: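 Test compound (1.0 mg) was added to 4.0 mL of a 1:1 octanol:water mixture at pH 7.0 and shaken vigorously for 30 min. Phases were separated by centrifugation, passed through 0.1 µm filters and quantified by reverse-phase C18 HPLC (90% acetonitrile, 242 nm).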
# [5] = test system: Caco-2 monolayers; assay: Bidirectional permeability in Caco-2 monolayers; format: in vitro ADME
# [6] = Parallel artificial membrane permeability assay; format: in vitro ADME; conditions: PAMPA, pH 7.4, 4 h
# [7] = Noncompartmental pharmacokinetics after oral administration; format: in vivo, Sprague–Dawley rats; conditions: rat
# Method in brief: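 Male Sprague–Dawley rats (240–350 g, n = 5/group) were fasted overnight and gavaged with 2% (w/v) test compound in ethanol/TPGS/water. Tail-vein plasma was sampled predose and 0.25–24 h, precipitated with acetonitrile, and run on C18 HPLC at 242 nm (nimesulide internal standard; 0.05–8.00 μg/mL calibration). Per-rat SHAM analysis used log-trapezoidal AUC, with CL = Dose/AUC.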
# [8] = Three-compartment model fit after i.v. administration; format: in vivo, Sprague–Dawley rats; conditions: rat, i.v. 5.0 mg/kg
# Method in brief: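 Rats received a tail-vein injection of 5.0 mg/kg in ethanol/TPGS/water vehicle. Plasma was taken from 0.017 to 24 h and assayed by HPLC. Concentration–time data were fitted by generalized least squares to three-compartment mass-balance differential equations, seeded with noncompartmental estimates. Parameters are reported with CV%; Vss was taken as the sum of the compartment volumes.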
# [9] = Simultaneous three-compartment model fit of i.v. and oral data; format: in vivo, Sprague–Dawley rats; conditions: rat
# Method in brief: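 Pooled i.v. (5.0 mg/kg) and oral (20, 40, 60 mg/kg gavage) rat plasma data were fitted simultaneously by generalized least squares with variance error models. The structural model had three compartments with combined zero-order/Michaelis–Menten limited systemic uptake. Models were discriminated by goodness-of-fit plots, residuals, SE, CV%, CI95% and lowest AIC.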
molecule,measurement,setting,value
"c1ccc2c(Cc3c[nH]c4ccccc34)c[nH]c2c1 [DIM, 3,3′-diindolylmethane]",Cmax,[1]; single 100 mg dose ref Reed et al.,32 ng/mL
same,Cmax,[1]; single 200 mg dose ref Reed et al.,104 ng/mL
same,Cmax,[1]; single 300 mg dose ref Reed et al.,108 ng/mL
same,Log K0/w,[2],≈ 4.0
"c1ccc(-c2ccc(C(c3c[nH]c4ccccc34)c3c[nH]c4ccccc34)cc2)cc1 [DIM-P, DIM-C-pPhC6H5]",aqueous solubility,"[3]; pH 2.0, 25 °C, 24 h shake-flask",0.28 ± 0.03 µg/mL
same,maximum aqueous solubility,"[3]; pH 8.0, 25 °C, 24 h shake-flask",0.73 ± 0.09 µg/mL
same,overall solubility,[3]; pH range 2–8,less than 1.0 μg/mL
same,experimental Log K0/w,[4],6.79 ± 0.12 and ≈ 7.0
same,Peff A–B,"[5]; Caco-2, apical pH 5",0.34 ± 0.06 × 10^−6 cm/s
same,Peff B–A,"[5]; Caco-2, apical pH 5",0.53 ± 0.08 × 10^−6 cm/s
same,Peff A–B,"[5]; Caco-2, apical pH 5.8",0.33 ± 0.07 × 10^−6 cm/s
same,Peff B–A,"[5]; Caco-2, apical pH 5.8",0.50 ± 0.06 × 10^−6 cm/s
same,Peff A–B,"[5]; Caco-2, apical pH 6.8",0.35 ± 0.06 × 10^−6 cm/s
same,Peff B–A,"[5]; Caco-2, apical pH 6.8",0.52 ± 0.07 × 10^−6 cm/s
same,"average Peff, B–A","[5]; Caco-2, basolateral to apical, average",0.51 ± 0.09 × 10^−6 cm/s
same,absorptive (A–B) versus secretive (B–A) transport,"[5]; bidirectional Caco-2, no active efflux",nearly unity
same,Biopharmaceutics Classification System (BCS) class,[5]; from low solubility and low permeability,Class IV
same,donor-to-receptor apparent permeability (Papp),[6]; stirred water layer,2.69 ± 0.08 × 10^−6 cm/s
same,donor-to-receptor apparent permeability (Papp),[6]; unstirred water layer,0.58 ± 0.07 × 10^−6 cm/s
same,AUC0–24h /Dose,[7]; oral 20 mg/kg,2.28 ± 0.46 (min/L) *10^−3
same,AUMC0–24h,[7]; oral 20 mg/kg,250.45 ± 62.42 μg × min^2/mL
same,AUMC0–24h/Dose,[7]; oral 20 mg/kg,0.012 ± 0.003 min^2/mL
same,CL,[7]; oral 20 mg/kg,0.8652 ± 0.0648 mL/min/kg
same,Cmax,[7]; oral 20 mg/kg,7210 ± 1190 ng/mL
same,Cmax/dose,[7]; oral 20 mg/kg,0.36 ± 0.06
same,FBIO (absolute bioavailability),[7]; oral 20 mg/kg,0.13 ± 0.03
same,MRT,[7]; oral 20 mg/kg,5.47 ± 0.64 h
same,Terminal t1/2,[7]; oral 20 mg/kg,6.91 ± 3.84 h
same,Vss,[7]; oral 20 mg/kg,0.49979 ± 0.223605 L/kg
same,time of maximum plasma level,[7]; oral 20 mg/kg,2 h
same,AUMC0–24h,[7]; oral 40 mg/kg,548.85 ± 207.09 μg × min^2/mL
same,AUMC0–24h/Dose,[7]; oral 40 mg/kg,0.014 ± 0.005 min^2/mL
same,CL,[7]; oral 40 mg/kg,0.8315 ± 0.0753 mL/min/kg
same,Cmax,[7]; oral 40 mg/kg,11270 ± 1040 ng/mL
same,Cmax/dose,[7]; oral 40 mg/kg,0.28 ± 0.03
same,FBIO (absolute bioavailability),[7]; oral 40 mg/kg,0.12 ± 0.03
same,MRT,[7]; oral 40 mg/kg,6.29 ± 1.14 h
same,Terminal t1/2,[7]; oral 40 mg/kg,7.86 ± 3.12 h
same,Vss,[7]; oral 40 mg/kg,0.54861 ± 0.16478 L/kg
same,time of maximum plasma level,[7]; oral 40 mg/kg,2 h
same,AUC0–24h /Dose,[7]; oral 60 mg/kg,2.32 ± 0.46 (min/L) *10^−3
same,AUMC0–24h,[7]; oral 60 mg/kg,912.16 ± 299.02 μg × min^2/mL
same,AUMC0–24h/Dose,[7]; oral 60 mg/kg,0.015 ± 0.005 min^2/mL
same,CL,[7]; oral 60 mg/kg,0.8397 ± 0.0582 mL/min/kg
same,Cmax,[7]; oral 60 mg/kg,17860 ± 1620 ng/mL
same,Cmax/dose,[7]; oral 60 mg/kg,0.30 ± 0.03
same,FBIO (absolute bioavailability),[7]; oral 60 mg/kg,0.13 ± 0.03
same,MRT,[7]; oral 60 mg/kg,6.43 ± 0.81 h
same,Terminal t1/2,[7]; oral 60 mg/kg,7.60 ± 2.34 h
same,Vss,[7]; oral 60 mg/kg,0.54239 ± 0.12804 L/kg
same,time of maximum plasma level,[7]; oral 60 mg/kg,3 h
same,absolute bioavailability,"[7]; oral, as stated in abstract",0.13 ± 0.06
same,apparent distributional phase,[8],< 2 h
same,VSS,[8]; secondary parameter,0.68285 L/kg
same,t1/2,[8]; secondary parameter,10.653 h
same,CLC,[8]; three compartment model,0.74 mL/min/kg
same,CLd1,[8]; three compartment model,0.56 mL/min/kg
same,CLd2,[8]; three compartment model,0.29 mL/min/kg
same,V1,[8]; three compartment model,0.64098 L/kg
same,V2,[8]; three compartment model,0.02822 L/kg
same,VC,[8]; three compartment model,0.01365 L/kg
same,zero-order absorption site access rate,[9]; oral 20 mg/kg,14 mg/h/kg
same,zero-order absorption site access rate,[9]; oral 40 mg/kg,28 mg/h/kg
same,zero-order absorption site access rate,[9]; oral 60 mg/kg,42 mg/h/kg
same,CLC,"[9]; simultaneous fit i.v. 5.0 and oral 20, 40, 60 mg/kg",0.77 mL/min/kg
same,Abmax (maximum absorption rate at saturation),[9]; simultaneous fit i.v. and oral,60.65 µg/min/kg
same,CLd1,[9]; simultaneous fit i.v. and oral,0.606 mL/min/kg
same,CLd2,[9]; simultaneous fit i.v. and oral,0.319 mL/min/kg
same,FBIO,[9]; simultaneous fit i.v. and oral,0.126
same,SD50 (amount of drug at the absorption site at 50% saturation),[9]; simultaneous fit i.v. and oral,8.6797 mg/kg
same,Tsite (time required for drug to reach absorption site),[9]; simultaneous fit i.v. and oral,85.20 min
same,V1,[9]; simultaneous fit i.v. and oral,0.64606 L/kg
same,V2,[9]; simultaneous fit i.v. and oral,0.0285 L/kg
same,VC,[9]; simultaneous fit i.v. and oral,0.0139 L/kg
Lucifer Yellow [reference compound],mean permeability of paracellular control,[5]; Caco-2 monolayer integrity control,< 0.15 ×10⁻⁶ cm/s
